This is a sample that favours compounds with a hit; in the whole collection about 2.9% have one here.
PRMT1 inh: inhibitors of human PRMT1; recombinant PRMT1, activity-based probe fluorescence polarization; Q99873; 370,000 tested, 1.3% active; AID 652257; inhibition, % at 2.79 µM;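 active = inhibition above about 21% made by adding two undisclosed values, limit read from the data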
Target sequence (Q99873 whole entry, looked up): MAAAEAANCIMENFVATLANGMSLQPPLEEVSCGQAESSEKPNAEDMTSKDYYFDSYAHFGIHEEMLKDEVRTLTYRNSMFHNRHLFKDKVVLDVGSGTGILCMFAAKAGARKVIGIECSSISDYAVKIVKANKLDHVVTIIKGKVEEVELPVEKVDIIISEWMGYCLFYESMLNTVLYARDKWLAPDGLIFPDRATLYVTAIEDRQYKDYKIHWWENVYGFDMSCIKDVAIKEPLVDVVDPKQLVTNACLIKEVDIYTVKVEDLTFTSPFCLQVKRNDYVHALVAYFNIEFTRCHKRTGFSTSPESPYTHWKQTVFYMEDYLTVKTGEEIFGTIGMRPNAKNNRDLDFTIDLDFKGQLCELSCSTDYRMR
HCV core dimer: HCV core protein dimerization inhibition. TR-FRET GST/Flag-core106 dimerization, 1536-well. inhibition, % at 5 µM. 300,000 tested, 0.33% active;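 active = inhibition above the mean of all tested compounds plus 3 SD, set per screening campaign, cut at about 45% in these data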
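assay system = GST-tagged and Flag-tagged HCV core protein residues 1-106 | controls = unlabelled core106 and no-GST-core106 wells | incubation = compound-protein-antibody incubation 4 h at 22.5 °C | probe or stimulus = Eu donor and XL665 acceptor anti-tag antibodies | read-out = % inhibition based on acceptor/donor emission ratio | signal = TR-FRET 671 and 617 nm emission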
HCV NS3 hel inh: blocks Hepatitis C virus NS3 helicase unwinding. 290,000 tested, 0.56% active. AID 1800. NS3 helicase DNA unwinding, Cy5 molecular beacon fluorescence. inhibition, % at 10.9 µM;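 active = inhibition above the mean of all tested compounds plus 3 SD, set per campaign, cut at about 35% in these data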;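 also: 0% = DMSO wells and 100% = thioflavine S control wells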
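Assay system – hepatitis C virus NS3 helicase domain fragment enzyme · Buffer or medium – MOPS pH 6.5, MgCl2, DTT, Tween20, BSA · Reagent – Cy5/quencher beacon DNA duplex and ATP to start · Compound – single 10.9 µM dose · Timing – 1 h at 25 °C · Technique – Cy5 beacon fluorescence read at start and 1 h · Measure – % inhibition of unwinding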
ABHD5 PLIN5 PPI: inhibitors of human ABHD5-perilipin-5 interaction | Q00G26+Q8WTS1 | Split G. princeps luciferase complementation, luminescence, 4 h | inhibition, % at 4 µM | 360,000 tested, 0.78% active | AID 602281;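 active = inhibition above the mean inhibition across every tested compound plus 3 SD, cut at about 22% in these data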;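 also: 0% = DMSO only wells and the 100% control is not disclosed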
A3G deaminase: blocks human APOBEC3G single-stranded DNA deamination; 330,000 tested, 0.28% active; AID 493012; Q9HC16; inhibition, % at 20 µM; recombinant A3G, ssDNA deamination FAM/TAMRA fluorescence;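 active = inhibition of at least 40% at 20 µM, with no more than 30% in the related APOBEC3A deaminase screen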;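 also: plate controls were DMSO wells with A3G for no effect and wells lacking A3G enzyme for full effect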
A3A deaminase: inhibitors of human APOBEC3A DNA deaminase; P31941; recombinant A3A, FAM/TAMRA ssDNA deamination fluorescence; inhibition, % at 20 µM; 330,000 tested, 0.41% active;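 active = at least 40% inhibition at 20 µM here, with at most 30% in a related deaminase screen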;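 also: plate controls were A3A with DMSO for no effect and wells lacking A3A enzyme for full effect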
Target sequence (P31941 whole entry, looked up): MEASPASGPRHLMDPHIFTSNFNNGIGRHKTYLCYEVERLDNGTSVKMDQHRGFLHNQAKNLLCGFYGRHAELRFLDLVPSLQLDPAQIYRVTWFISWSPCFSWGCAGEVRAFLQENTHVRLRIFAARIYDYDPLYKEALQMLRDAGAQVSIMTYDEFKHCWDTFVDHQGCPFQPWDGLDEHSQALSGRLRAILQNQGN
A3A conf: APOBEC3A (human) deaminase inhibition, confirmed; shares compounds with A3A deaminase; recombinant A3A, ssDNA deaminase UDG fluorescence assay; inhibition, % at 20 µM; 1,400 tested, 63% active;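 active = inhibition reaching a set limit, 80% of the first screen's cutoff, at 20 µM in any replicate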;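 also: plate controls were DMSO wells with A3A for no effect and wells lacking A3A enzyme for full effect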
UDG A3A counter: UDG inhibition in APOBEC3A counter-screen. UDG counterscreen, FAM/TAMRA uracil oligo fluorescence. inhibition, % at 20 µM. 1,000 tested, under 10 active. shares compounds with A3A deaminase; call rule not given here
Starred values were filed as active, the others as inactive; nt = no result shown.

SMILES | PRMT1 inh | HCV core dimer | HCV NS3 hel inh | ABHD5 PLIN5 PPI | A3G deaminase | A3A deaminase | A3A conf | UDG A3A counter
CC1(C)Oc2ccc3ccc(=O)oc3c2-c2cnoc21 | -1.3 | -7.0 | 9.8 | -2.9 | 21.9 | 50.6* | 72.4* | -2.4
Cc1ccccc1C(=O)N[C@H](C(=O)N1CCC[C@H]1C(=O)NC1CCCC1)c1ccccc1 | -0.9 | nt | nt | nt | nt | nt | nt | nt
Cc1n(CC(O)COCc2ccccc2)c2ccccc2[n+]1C (stereo not drawn) | 2.3 | 4.7 | -1.7 | -1.0 | 15.9 | 58.9* | 71.5* | -2.3
COc1cccc(-c2ccc(-c3noc(-c4cccs4)n3)c(OC)n2)c1 | 1.3 | 0.4 | 0.8 | -3.5 | 25.1 | 68.0* | 72.1* | -2.5
CCc1nc(CNC(=O)c2cc(OC)c(OC)c(OC)c2)no1 | -1.9 | -3.4 | 3.8 | 0.7 | 20.0 | 47.7* | 73.2* | -1.7
CC(C)C(=O)N1CCN(c2ccccc2NC(=O)c2ccc3c(c2)OCCO3)CC1 | nt | nt | nt | 6.3 | nt | nt | nt | nt
CSCC[C@H](NC(=O)c1ccc(Cl)c(S(=O)(=O)N2CCCC2)c1)c1nc2ccccc2[nH]1 | 1.4 | 1.2 | -6.8 | 7.3 | 10.9 | 45.0* | 54.3* | 1.5
CC(=O)OCCCCCCCCCCC[N+]1(C)CCCCC1 | 0.1 | -2.6 | -7.4 | -5.5 | 20.3 | 79.4* | 72.6* | 1.6
CCOC(=O)CC1(C)OCC(C[N+]2(C)CCCCC2)O1 (stereo not drawn) | -3.8 | -1.0 | 6.3 | 4.8 | 16.1 | 78.0* | 80.6* | -2.7
CCCn1c2c(c(=N)c3c1CCC3)CCC2 | -1.1 | -1.4 | -46.0 | -7.2 | 26.6 | 71.1* | 75.3* | 3.0
CCOc1ncccc1C(=O)OCC(=O)N(CC)c1ccccc1 | 5.5 | 0.6 | 5.9 | -0.2 | -6.0 | 74.1* | -1.0 | 2.2
O=C(COC(=O)CCC(=O)c1ccc(F)cc1)NCc1ccc(Cl)cc1 | 3.3 | nt | nt | -0.8 | 4.5 | 0.7 | nt | nt
CC(=O)Nc1ccc(-n2c(C)ccc2C)cc1 | 1.2 | 0.6 | -1.4 | 3.6 | -2.6 | 2.4 | nt | nt
CCN(CC)CCOc1ccc2c(c1)C(=NO)c1cc(OCCN(CC)CC)ccc1-2 | -2.2 | -9.3 | 27.9 | 0.8 | 26.0 | 47.3* | 37.0* | -1.1
Cc1oc2c(c1C(=O)N1CCC(C)CC1)C(=O)c1ccccc1C2=O | 2.3 | 0.8 | 11.8 | nt | -2.1 | -2.5 | nt | nt
CCn1c(C)[n+](CC(O)COCC2CC=CCC2)c2ccccc21 (stereo not drawn) | 1.9 | 1.2 | -0.6 | -12.6 | 29.0 | 65.8* | 74.8* | -2.2
CC(OC(=O)Cc1c[nH]c2ccccc12)C(=O)Nc1ccccc1F (stereo not drawn) | 4.4 | -2.3 | nt | 11.9 | -5.1 | 0.3 | nt | nt
Cn1c(SCC(=O)Nc2ccc3c(c2)oc2ccccc23)nnc1-c1ccccc1 | 1.4 | 13.2 | -1.5 | -9.7 | 18.2 | 46.0* | 60.2* | 2.7
Cc1ccccc1CS(=O)(=O)Cc1ccc(C(=O)Nc2ccc(F)cc2)o1 | -2.1 | nt | nt | nt | nt | nt | nt | nt
COc1ccc(NC(=O)/C(C#N)=C\c2ccc(Br)o2)cc1 | 3.9 | 24.1 | 20.3 | 0.9 | 20.9 | 70.8* | 42.0* | -1.6
COC(=O)[C@H](CC(C)C)N(CCCc1cn(Cc2ccccc2)nn1)S(=O)(=O)c1ccccc1Br | -2.2 | nt | nt | nt | nt | nt | nt | nt
Cn1cc(/C=N/NC(=O)c2cc3cc(Br)ccc3o2)c2ccccc21 | 6.7 | -0.1 | -9.9 | -1.0 | 16.2 | 52.0* | 58.5* | -0.8
CCCC(=O)n1nc(-c2ccc(OC)cc2)nc1N | -5.6 | -0.5 | 4.4 | 4.7 | -3.2 | 6.6 | nt | nt
CC(=O)OC(COC1C[C@@H]2CC[C@@]1(C)C2(C)C)C[N+]1(C)CCCCC1 (stereo partly drawn) | 2.9 | 3.4 | -8.4 | -0.3 | 15.2 | 48.1* | 70.4* | -2.8
CCc1ccc(C2NC(C(=O)O)CS2)cc1 (stereo not drawn) | nt | nt | -5.2 | nt | nt | nt | nt | nt
SMILES | PRMT1 inh | HCV core dimer | HCV NS3 hel inh | ABHD5 PLIN5 PPI | A3G deaminase | A3A deaminase | A3A conf | UDG A3A counter
Cc1ccc[n+](CC(=O)Nc2cc(C(F)(F)F)ccc2N2CCOCC2)c1 | -0.9 | 5.7 | -8.2 | 7.3 | 11.2 | 48.1* | 65.3* | 3.2
O=[N+]([O-])c1ccccc1/C=C/C=N/Nc1nc(N2CCCCC2)nc(N2CCCCC2)n1 | -0.6 | 9.2 | 12.9 | 1.2 | 15.8 | 78.2* | 80.7* | -1.8
CCN(Cc1ccccc1)C(=O)c1ccc(SC)cc1OC | -0.9 | 1.7 | -12.5 | 1.6 | 1.3 | 2.8 | nt | nt
O=c1c2c3c(sc2n(CCN2CCCC2)c(=O)n1Cc1ccco1)CCCCC3 | 0.1 | 6.2 | -24.2 | 15.6 | -3.7 | 2.0 | nt | nt
CC1(C)CC(N2CCCC2)=CC(=[N+]2CCCC2)C1 | -1.0 | -17.1 | -5.0 | 2.5 | 22.1 | 65.9* | 71.8* | 1.6
COc1c(C)cc(C(O)c2ncc(-c3ccc4ccccc4c3)[nH]2)cc1C (stereo not drawn) | -1.6 | nt | nt | -6.9 | nt | nt | nt | nt
CC(=O)c1sc(NC(=O)CCNC(=O)c2ccco2)nc1-c1ccccc1 | 3.2 | 4.5 | 0.4 | 1.8 | -3.9 | 11.8 | nt | nt
O=C(CSc1nccn(-c2ccc(Br)cc2)c1=O)NCc1ccccc1 | 19.8 | -3.2 | nt | -3.1 | 13.4 | -1.6 | nt | nt
O=C(Nc1ccc([N+](=O)[O-])cc1)c1ccccc1F | -2.5 | -7.0 | 2.4 | 9.2 | -1.4 | 3.2 | nt | nt
CCOC(=O)N1C(=O)NC(=O)C1c1ccc(OC)cc1 (stereo not drawn) | -4.0 | nt | nt | 3.7 | nt | nt | nt | nt
CSc1nc(-c2ccco2)nn1C(=O)Cc1ccccc1 | 0.1 | -6.4 | 3.6 | 5.1 | -3.1 | 93.8* | -2.3 | -3.0
CC(C)(C)OC(=O)N1CCC[C@@H]1C(=O)N1CCC[C@H]1C(=O)NCc1ccccc1 | 2.7 | nt | nt | nt | nt | nt | nt | nt
Cc1cccc(C)c1NC(=O)CN(C)C(=O)c1cc(S(=O)(=O)N2CCOCC2)ccc1N1CCCC1 | 2.3 | -8.5 | nt | 3.6 | 13.3 | 45.7* | -1.2 | nt
C=CCN=C1N[C@@H](c2cccc(C(F)(F)F)c2)C(C(=O)OC)=C(C)N1CC | -1.7 | -2.9 | -8.3 | 15.7 | 6.8 | 49.9* | 71.2* | -2.0
CCOc1cc(C2C(C#N)=C(N)OC3=C2C(=O)CC(C)(C)C3)cc([N+](=O)[O-])c1O (stereo not drawn) | -3.7 | -5.1 | -2.1 | -3.9 | -4.8 | -0.2 | nt | nt
Cc1ccc2ncccc2c1NS(=O)(=O)c1ccccc1 | 2.0 | -5.8 | -2.1 | -5.0 | 26.6 | 43.2* | 13.4 | nt
O=C(Nc1ccccc1Cl)c1ccccc1 | 1.1 | 3.0 | 5.7 | 4.9 | 0.6 | 1.8 | nt | nt
